About 950 (0.4%) of roughly 240,000 compounds were called active.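 The calls were made as follows: active = lipid droplet intensity inhibited by at least 50%, with more than 500 cells counted; inconclusive = wells with under 300 cells, treated as cytotoxic; inactive = the rest.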 For the sample, actives were picked, then their nearest neighbours and some compounds at random.
Experiment: inhibitors of hepatocyte lipid droplet formation, primary screen, imaging, high-throughput imaging, BODIPY stain (AID 1656);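 as to cell count: cells counted across two imaged fields per well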
Conditions: AML12 mouse hepatocytes, oleate lipid droplets, at 6.5 µM; cell count: measured here: cell count, cytotoxicity flag; inhibition: stronger effect = higher value
Outline: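 Assay system: AML12 mouse liver cells | Compound: 6.5 µM single-point dosing | Schedule: Overnight exposure | Technique: Fluorescence imaging, 20x objective, two fields per well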

| Structure (SMILES) | cell count [cells] | inhibition |
| --- | --- | --- |
| COc1ccc(C(C(=O)NC(C)(C)C)N(Cc2ccc(F)cc2)C(=O)CCC(=O)Nc2cc(C)on2)cc1 (centres undefined) | 757 | 96.7% (active) |
| CC(=O)Nc1cccc(Nc2nc(-c3cccs3)nc3ccccc23)c1 | 775 | 2.7% (inactive) |
| CCCSc1nc2sc3c(c2c(=O)n1-c1ccc(OC)cc1)CCN(C)C3 | 816 | 11.2% (inactive) |
| Cc1ccc(/C=C2/SC(=S)N(CCC(=O)NCCCN3CCOCC3)C2=O)cc1 | 794 | -18.3% (inactive) |
| O=C(NCCCN1CCOCC1)c1cc(-c2ccccc2F)no1 | 726 | 6.3% (inactive) |
| Cc1c2cnn(CC(=O)NCc3ccccn3)c(=O)c2c(C)n1Cc1ccc(Cl)cc1 | 683 | -9.1% (inactive) |
| COc1ccc(Cl)cc1NC(=O)CN(C)C(=O)CNC(=O)C12CC3CC(CC(C3)C1)C2 | 778 | 18.1% (inactive) |
| CCC(CC)NC(=O)/C=C/c1cccc([N+](=O)[O-])c1 | 628 | -7.2% (inactive) |
| CCn1cc(S(=O)(=O)c2cccc(C)c2)c(=O)c2cc(F)c(N3CCN(C)CC3)cc21 | 738 | 7.2% (inactive) |
| Cc1ccccc1NC(=O)CSc1ccc2nnc(-c3ccccn3)n2n1 | 640 | 22.7% (inactive) |
| COc1ccc(OC)c(CNC(=O)CCc2nc(-c3cccs3)no2)c1 | 746 | -2% (inactive) |
| CC(C)(C)NS(=O)(=O)c1ccc(NC(=O)C2CCCO2)cc1 (centres undefined) | 829 | 2.6% (inactive) |
| CCOc1ccc(CCNC(=O)C(CC)n2nc(C)n3c(cc4sccc43)c2=O)cc1OCC (centres undefined) | 786 | 85.5% (active) |
| CN(C(=O)c1cc2c(=O)n3ccccc3nc2s1)C1CCCCC1 | 654 | -14.1% (inactive) |
| O=C(Nc1ccccc1C(=O)Nc1ccncc1)c1ccc([N+](=O)[O-])cc1 | 805 | 10.9% (inactive) |
| C=C(C)Cn1c(N2CCCC2)nc2c1c(=O)[nH]c(=O)n2C | 632 | -2.2% (inactive) |
| O=C(/C=C/c1ccc([N+](=O)[O-])o1)NNC(=O)c1ccc(F)cc1 | 473 | -82% (inactive) |
| COc1ccccc1CNC(=O)C1CCN(S(=O)(=O)c2ccc3c(c2)CC(C)N3C(=O)C2CC2)CC1 (centres undefined) | 719 | -4.5% (inactive) |
| CCCc1cc(C(=O)N2CCCC(CO)(CCCc3ccccc3)C2)n(C)n1 (centres undefined) | 631 | -27.5% (inactive) |
| CCn1c(=S)sc2c(=O)n(CC(=O)Nc3cccc(Br)c3)c(C)nc21 | 740 | 8.5% (inactive) |
| CCOC(=O)C1=C(CC)OC(N)=C(C#N)C1c1ccc(F)cc1F (centres undefined) | 769 | 70.2% (active) |
| CCOc1ccc(CCNC(=O)CCc2nnc3ccc(N4CCCC4)nn23)cc1OCC | 752 | 69.5% (active) |
| Cc1ccc(C)c(S(=O)(=O)N2CCCOC2CNC(=O)C(=O)NC2CCCCC2)c1 (centres undefined) | 690 | -1.2% (inactive) |
| CCn1cc(CN2CCN(CC(C)(C)C)C(CCO)C2)c2ccccc21 (centres undefined) | 814 | 5.1% (inactive) |
| CC1CCN(c2nc3c(c(=O)[nH]c(=O)n3C)n2CCCc2ccccc2)CC1 | 572 | -14.6% (inactive) |
| Cc1c(C(=O)NCC(c2ccco2)N2CCCC2)oc2ccc(Cl)cc12 (centres undefined) | 736 | 2.8% (inactive) |

| Structure (SMILES) | cell count [cells] | inhibition |
| --- | --- | --- |
| OC(c1nnc(-c2ccccc2)o1)c1cccs1 (centres undefined) | 773 | 16.7% (inactive) |
| CC(Nc1nc(C(F)(F)F)nc2ccccc12)c1cccs1 (centres undefined) | 808 | -12.3% (inactive) |
| COc1cccc(/C=C(/CC(=O)Nc2ccc(N3CCOCC3)cc2)c2nc3ccccc3s2)c1 | 578 | 77.8% (active) |
| COc1ccccc1CCNS(=O)(=O)c1cc2c3c(c1)C(C)C(=O)N3CCC2 (centres undefined) | 707 | -4% (inactive) |
| Cc1cc(CN(C)C(=O)c2cc(COc3ccc(C)c(C)c3)on2)n[nH]1 | 697 | -6.7% (inactive) |
| Cc1c(C(=O)N(Cc2ccccc2)Cc2cccnc2)cnn1-c1ccc(F)cc1 | 648 | -6% (inactive) |
| Cc1cc(NC(=O)CSc2nc(C(C)C)nc3sc4c(c23)CCC(C)C4)no1 (centres undefined) | 668 | 105% (active) |
| O=C(NC(=S)Nc1ccccc1N1CCCCC1)c1ccc(F)cc1 | 720 | 8.8% (inactive) |
| COc1cccc(N(CC(=O)NC2CCCCCC2)S(=O)(=O)c2ccccc2)c1 | 750 | 2.3% (inactive) |
| CCCCN1C(=O)/C(=C/C=C2/C=Cc3ccccc3N2CC)SC1=S | 734 | 56.1% (active) |
| CCc1ccc(NC(=O)C(C)OC(=O)/C=C/c2cccc([N+](=O)[O-])c2)cc1 (centres undefined) | 651 | 60% (active) |
| Cc1c(C(=O)NCc2ccccc2)cnn1-c1ccccc1 | 684 | 56.3% (active) |
| O=C(Nc1ccc(F)cc1)c1ccc(S(=O)(=O)NCc2cccnc2)cc1 | 806 | -51.8% (inactive) |
| CSCCC(NS(=O)(=O)c1ccccc1F)C(=O)N1CC=C(c2ccccc2)CC1 (centres undefined) | 678 | -35.6% (inactive) |
| CCN(CCCNC(=O)CSc1cc(=O)n(C)c2cc(Cl)ccc12)Cc1ccccc1 | 704 | 18.8% (inactive) |
| O=C(c1ccc(OC2CCN(C/C=C/c3ccc(F)cc3)CC2)cc1)N1CCCCC1 | 815 | 2% (inactive) |
| COc1ccc(/C=N/NC(=O)c2ccccc2)cc1OS(=O)(=O)c1ccccc1 | 657 | -6% (inactive) |
| COc1ccc(Oc2cn[nH]c2-c2ccc(OC)cc2O)cc1 | 836 | -10.9% (inactive) |
| CN(C)c1ccc(Nc2c3c4c(cccc4n(C)c2=O)C(=O)c2ccccc2-3)cc1 | 681 | 75.9% (active) |
| O=C(Nc1ncc([N+](=O)[O-])s1)C1COc2ccccc2O1 (centres undefined) | 840 | -18.9% (inactive) |
| Cc1ccc2sc(N(CCN(C)C)C(=O)/C=C/c3cccs3)nc2c1C | 660 | 4.4% (inactive) |
| CCC(C(=O)NCc1ccc(OC)cc1)n1nc(C)n2c(cc3occc32)c1=O (centres undefined) | 780 | -2.7% (inactive) |
| CCc1ccc(C(CNc2nc(C(F)(F)F)nc3ccccc23)N(C)C)cc1 (centres undefined) | 654 | -18.7% (inactive) |
| CCC(C)(C)NC(=O)C(c1ccc(OC)cc1)N(C(=O)CCC(=O)Nc1cc(C)on1)c1ccc(OC)cc1OC (centres undefined) | 774 | 2.5% (inactive) |
| Cc1sc2nc(SCCO)n(-c3ccccc3)c(=O)c2c1C | 835 | -15% (inactive) |
| COc1ccccc1N1CCN(S(=O)(=O)c2ccc3c(c2)NC(=O)CS3)CC1 | 687 | -12.7% (inactive) |
